Several values for one entry are separate records, joined by “and”; a condition that tells them apart may be missing. Equal entries are not always repeated.
Experiments:
[1] = Binding affinity tested against D4.2 receptor in Chinese hamster ovary cell line (CHO cells) using [3H]spiperone as a radioligand; assay type: cell-based, Cricetulus griseus
D(4) dopamine receptor [2] = target: T1, D(4) dopamine receptor (Homo sapiens, UniProt P21917); test: In vitro EC50 tested on HEK293 cells co-transfected with human Dopamine receptor D4.4 using FLIPR assay; assay type: cell-based
T1 sequence (P21917 whole entry): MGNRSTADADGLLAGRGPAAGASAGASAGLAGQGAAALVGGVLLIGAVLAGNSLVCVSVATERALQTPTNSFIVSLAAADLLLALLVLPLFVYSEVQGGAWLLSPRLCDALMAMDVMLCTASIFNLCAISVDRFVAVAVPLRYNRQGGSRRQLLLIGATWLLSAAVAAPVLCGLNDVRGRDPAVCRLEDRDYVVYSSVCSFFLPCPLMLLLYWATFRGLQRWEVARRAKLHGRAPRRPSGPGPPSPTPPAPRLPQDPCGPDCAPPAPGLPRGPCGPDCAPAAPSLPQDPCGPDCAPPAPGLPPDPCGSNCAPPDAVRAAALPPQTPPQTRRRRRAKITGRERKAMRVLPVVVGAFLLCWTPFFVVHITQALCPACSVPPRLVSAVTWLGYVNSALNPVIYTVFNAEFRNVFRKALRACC
Method in brief: (§1)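 HEK293 cells coexpressing human D4.4 receptor and Gαqo5, plated at 20 000 cells/well and grown 2 days. Loaded 1 h at 23 °C with 4 µM Fluo-4 plus 0.04% Pluronic F-127 in DPBS, washed four times. Compound added, fluorescence read over 3 min.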

[3] = target: T2, D(4) dopamine receptor (Homo sapiens) (UniProt P21917); test: In vitro efficacy tested on human Dopamine receptor D4.4 were co-expressed with GRqo5 in HEK293 cells using FLIPR assay (Efficacy relative to 10 uM dopamine); assay type: cell-based; method in brief: as §1
T2 sequence (whole entry): T1 sequence (P21917 whole entry)

Rattus norvegicus [4] = test: In vivo maximal penile erection in rats 60 min after subcutaneous administration; assay type: functional
Method in brief: (§2)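 Conscious male Wistar rats, adapted 60 min to a dim red-lit room, tested between 9:00 a.m. and 3:00 p.m. Dosed subcutaneously, then caged singly and observed directly for 60 min. Percent incidence is the share of animals with one or more erections; 8–30 animals per group. Maximally effective dose is the dose giving peak incidence, with significance versus control.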

Rattus norvegicus [5] = test: In vivo maximal effective dose tested in rats for erection 60 min after subcutaneous administration; assay type: functional; method in brief: as §2
D(2) dopamine receptor [6] = target: T3, D(2) dopamine receptor (Homo sapiens, UniProt P14416); test: In vitro efficacy tested on human Dopamine receptor D2 were co-expressed with GRqo5 in HEK293 cells using FLIPR assay (Efficacy relative to 10 uM dopamine); assay type: functional, cell-based
T3 sequence (P14416 whole entry): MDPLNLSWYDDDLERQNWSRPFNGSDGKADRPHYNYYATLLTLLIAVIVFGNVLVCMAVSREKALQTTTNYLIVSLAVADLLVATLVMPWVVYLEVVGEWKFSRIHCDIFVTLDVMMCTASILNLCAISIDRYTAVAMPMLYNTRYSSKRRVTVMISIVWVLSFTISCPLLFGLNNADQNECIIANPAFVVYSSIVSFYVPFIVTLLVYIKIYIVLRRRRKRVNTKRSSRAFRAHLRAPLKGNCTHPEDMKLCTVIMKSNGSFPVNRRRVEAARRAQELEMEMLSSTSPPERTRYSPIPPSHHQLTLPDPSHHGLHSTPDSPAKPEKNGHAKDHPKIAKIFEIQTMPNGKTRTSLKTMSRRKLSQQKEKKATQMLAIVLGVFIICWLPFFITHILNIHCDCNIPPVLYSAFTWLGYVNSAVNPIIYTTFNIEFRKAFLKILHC

D(4) dopamine receptor [7] = target: T4, D(4) dopamine receptor (Rattus norvegicus, UniProt P30729); test: In vitro effective concentration tested on HEK293 cells co-transfected with rat Dopamine receptor D4 using FLIPR assay; Not an agonist up to 10 uM; assay type: functional, cell-based
T4 sequence (P30729 whole entry): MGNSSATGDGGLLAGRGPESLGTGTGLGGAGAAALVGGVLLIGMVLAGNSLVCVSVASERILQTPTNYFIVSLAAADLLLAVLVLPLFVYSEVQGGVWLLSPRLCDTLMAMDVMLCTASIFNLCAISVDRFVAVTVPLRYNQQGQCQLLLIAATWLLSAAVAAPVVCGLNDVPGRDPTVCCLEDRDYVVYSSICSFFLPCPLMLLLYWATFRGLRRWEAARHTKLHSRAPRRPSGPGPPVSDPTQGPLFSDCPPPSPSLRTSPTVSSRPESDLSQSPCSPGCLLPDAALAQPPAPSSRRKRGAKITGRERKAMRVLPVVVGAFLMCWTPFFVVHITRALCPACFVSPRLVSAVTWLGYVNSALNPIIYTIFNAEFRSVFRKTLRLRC
Method in brief: (§3)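 HEK cells co-transfected with the target receptor plus Gαqo5. […] Compounds were tested up to 10 µM. Untransfected cells served as a control.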

[8] = target: D(2) dopamine receptor (Rattus norvegicus) (UniProt P61169); test: In vitro efficacy tested on ferret Dopamine receptor D2 were co-expressed with GRqo5 in HEK293 cells using FLIPR assay (Efficacy relative to 10 uM dopamine); assay type: functional, cell-based; method in brief: as §3
Sequence of D(2) dopamine receptor (Rattus norvegicus) (P61169 whole entry): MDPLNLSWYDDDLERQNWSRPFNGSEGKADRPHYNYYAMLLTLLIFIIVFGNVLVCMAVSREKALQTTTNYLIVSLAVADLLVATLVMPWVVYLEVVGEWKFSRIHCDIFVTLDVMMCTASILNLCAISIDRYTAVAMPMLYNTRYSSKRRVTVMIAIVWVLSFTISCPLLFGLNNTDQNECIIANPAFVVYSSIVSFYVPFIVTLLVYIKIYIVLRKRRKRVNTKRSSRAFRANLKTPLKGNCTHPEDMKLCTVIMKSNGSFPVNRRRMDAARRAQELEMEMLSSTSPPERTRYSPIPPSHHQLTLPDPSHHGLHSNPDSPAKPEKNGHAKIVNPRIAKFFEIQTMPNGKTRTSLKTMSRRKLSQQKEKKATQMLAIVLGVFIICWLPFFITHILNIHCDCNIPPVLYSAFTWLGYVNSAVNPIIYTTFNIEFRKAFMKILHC

[9] = target: D(2) dopamine receptor (Rattus norvegicus) (UniProt P61169); test: In vitro efficacy tested on rat Dopamine receptor D2 were coexpressed with GRqo5 in HEK293 cells using FLIPR assay (Efficacy relative to 10 uM dopamine); assay type: functional, cell-based; method in brief: as §3
D(4) dopamine receptor [10] = target: T1, D(4) dopamine receptor; test: In vitro effective concentration tested on HEK293 cells co-transfected with human Dopamine receptor D4 using FLIPR assay; Not an agonist up to 10 uM; assay type: functional, cell-based
Method in brief: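 Human D4.4 receptor co-expressed with Gαqo5 in HEK293 cells, plated at 20 000 cells/well and grown 2 days. Loaded with 4 µM Fluo-4 and 0.04% Pluronic F-127 in DPBS with glucose and pyruvate for 1 h at 23 °C, then washed. Compound added and fluorescence read over 3 min on FLIPR. […] EC50 is the concentration giving half-maximal response.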

[11] = target: T5, 5-hydroxytryptamine receptor 1A (Homo sapiens, UniProt P08908); test: In vitro binding affinity tested on human 5-hydroxytryptamine 1A receptor
T5 sequence (P08908 whole entry): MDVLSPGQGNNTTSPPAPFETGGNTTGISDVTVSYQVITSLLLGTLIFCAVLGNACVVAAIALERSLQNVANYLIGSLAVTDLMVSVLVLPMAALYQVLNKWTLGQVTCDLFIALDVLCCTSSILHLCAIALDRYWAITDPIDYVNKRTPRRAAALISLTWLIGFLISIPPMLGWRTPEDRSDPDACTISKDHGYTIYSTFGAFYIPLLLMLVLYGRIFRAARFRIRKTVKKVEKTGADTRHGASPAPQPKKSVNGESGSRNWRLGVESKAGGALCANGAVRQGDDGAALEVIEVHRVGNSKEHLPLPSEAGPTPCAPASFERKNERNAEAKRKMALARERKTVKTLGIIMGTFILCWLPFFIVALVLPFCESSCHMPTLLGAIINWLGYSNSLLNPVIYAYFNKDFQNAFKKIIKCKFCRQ

D(4) dopamine receptor [12] = target: T4, D(4) dopamine receptor; test: In vitro effective concentration tested on HEK293 cells co-transfected with rat Dopamine receptor D4 using FLIPR assay; assay type: cell-based
D(2) dopamine receptor [13] = target: T3, D(2) dopamine receptor; test: In vitro binding affinity tested on human Dopamine receptor D2 using [3H]spiperon as a radioligand
D(2) dopamine receptor [14] = target: T3, D(2) dopamine receptor; test: In vitro binding affinity tested on human Dopamine receptor D2 (long) using [3H]spiperon as a radioligand
D(2) dopamine receptor [15] = target: T3, D(2) dopamine receptor; test: In vitro binding affinity tested on human Dopamine receptor D2 (short) using [3H]spiperone as a radioligand
D(2) dopamine receptor [16] = target: T6, D(2) dopamine receptor (Rattus norvegicus, UniProt P61169); test: In vitro effective concentration tested on HEK293 cells co-transfected with rat Dopamine receptor D2 using FLIPR assay; Not an agonist up to 10 uM; assay type: functional, cell-based
T6 sequence (P61169 whole entry): as the sequence (P61169 whole entry) above

D(2) dopamine receptor [17] = target: T3, D(2) dopamine receptor; test: In vitro effective concentration tested on HEK293 cells co-transfected with human Dopamine receptor D2 using FLIPR assay; Not an agonist up to 10 uM; assay type: functional, cell-based
[18] = target: T5, 5-hydroxytryptamine receptor 1A; test: Binding affinity towards human 5-hydroxytryptamine 1A receptor
[19] = target: T7, Adrenergic receptor alpha-2 (Homo sapiens, UniProt P08913+P18825+P18089); test: Binding affinity towards human alpha-2 adrenergic receptor; assay type: protein assay
T7 sequence (P08913 whole entry): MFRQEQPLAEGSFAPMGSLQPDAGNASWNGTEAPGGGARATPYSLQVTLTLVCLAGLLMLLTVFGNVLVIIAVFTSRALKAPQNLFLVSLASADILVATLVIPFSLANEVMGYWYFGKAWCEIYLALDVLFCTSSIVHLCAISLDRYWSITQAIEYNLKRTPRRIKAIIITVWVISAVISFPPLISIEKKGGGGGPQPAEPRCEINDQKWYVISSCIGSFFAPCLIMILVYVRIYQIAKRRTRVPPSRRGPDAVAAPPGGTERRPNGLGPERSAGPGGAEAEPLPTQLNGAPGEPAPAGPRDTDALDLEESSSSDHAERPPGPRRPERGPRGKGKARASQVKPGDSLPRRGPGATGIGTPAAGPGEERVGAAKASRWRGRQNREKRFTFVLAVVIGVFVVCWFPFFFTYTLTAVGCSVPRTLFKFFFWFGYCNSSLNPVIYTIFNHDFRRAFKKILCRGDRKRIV
T7 sequence (P18825 whole entry): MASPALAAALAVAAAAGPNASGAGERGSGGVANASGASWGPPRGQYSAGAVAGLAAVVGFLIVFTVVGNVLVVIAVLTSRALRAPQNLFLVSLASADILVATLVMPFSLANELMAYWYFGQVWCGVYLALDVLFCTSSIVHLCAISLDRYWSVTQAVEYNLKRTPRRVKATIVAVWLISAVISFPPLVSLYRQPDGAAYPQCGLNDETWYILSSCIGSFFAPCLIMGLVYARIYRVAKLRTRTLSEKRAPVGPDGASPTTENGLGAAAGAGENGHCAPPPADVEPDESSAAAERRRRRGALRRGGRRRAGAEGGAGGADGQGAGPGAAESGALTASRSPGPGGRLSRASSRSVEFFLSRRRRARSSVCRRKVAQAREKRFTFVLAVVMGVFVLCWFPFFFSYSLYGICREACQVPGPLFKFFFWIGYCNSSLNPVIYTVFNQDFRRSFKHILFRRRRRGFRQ
T7 sequence (P18089 whole entry): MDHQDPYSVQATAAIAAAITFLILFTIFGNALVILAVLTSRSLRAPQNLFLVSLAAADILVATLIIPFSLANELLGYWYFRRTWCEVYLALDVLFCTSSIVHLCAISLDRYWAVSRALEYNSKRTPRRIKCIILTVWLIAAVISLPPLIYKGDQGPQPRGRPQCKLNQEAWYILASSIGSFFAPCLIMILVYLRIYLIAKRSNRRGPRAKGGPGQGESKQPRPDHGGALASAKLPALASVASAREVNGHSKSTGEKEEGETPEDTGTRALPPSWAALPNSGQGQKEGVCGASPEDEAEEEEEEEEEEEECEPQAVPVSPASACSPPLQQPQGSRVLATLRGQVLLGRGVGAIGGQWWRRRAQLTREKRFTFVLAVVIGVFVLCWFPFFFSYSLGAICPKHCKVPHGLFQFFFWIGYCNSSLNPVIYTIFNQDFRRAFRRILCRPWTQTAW

D(4) dopamine receptor [20] = target: T1, D(4) dopamine receptor; test: Binding affinity towards human D4.4 receptor
Method in brief: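 Membranes from HEK-293 cells transfected with human D4.4 receptor, stored at -80 °C. Filtration through glass microfiber filters, three cold Tris washes, scintillation counting; Ki derived.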

D(2) dopamine receptor [21] = target: T3, D(2) dopamine receptor; test: Binding affinity towards human Dopamine receptor D2
[22] = target: D(2) dopamine receptor (Rattus norvegicus) (UniProt P61169); test: In vitro efficacy tested on rat Dopamine receptor D2 were co-expressed with GRqo5 in HEK293 cells using FLIPR assay (Efficacy relative to 10 uM dopamine); assay type: cell-based
D(2) dopamine receptor [23] = target: T6, D(2) dopamine receptor; test: In vitro effective concentration tested on HEK293 cells co-transfected with rat Dopamine receptor D2 using FLIPR assay; assay type: cell-based
D(3) dopamine receptor = D(3) dopamine receptor (Homo sapiens, UniProt P35462); test: Binding affinity towards human Dopamine receptor D3
Sequence of D(3) dopamine receptor (P35462 whole entry): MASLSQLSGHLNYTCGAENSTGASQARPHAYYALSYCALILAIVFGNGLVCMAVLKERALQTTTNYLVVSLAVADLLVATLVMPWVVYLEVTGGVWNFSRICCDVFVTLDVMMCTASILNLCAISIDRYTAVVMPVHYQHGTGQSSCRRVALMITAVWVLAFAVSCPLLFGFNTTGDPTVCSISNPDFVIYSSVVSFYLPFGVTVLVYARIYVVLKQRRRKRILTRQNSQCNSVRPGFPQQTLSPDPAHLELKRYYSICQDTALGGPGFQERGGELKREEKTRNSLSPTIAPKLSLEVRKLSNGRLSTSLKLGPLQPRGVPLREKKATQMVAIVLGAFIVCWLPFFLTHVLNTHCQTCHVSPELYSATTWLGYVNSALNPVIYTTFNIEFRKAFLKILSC

[24] = target: Kappa-type opioid receptor (Homo sapiens, UniProt P41145); test: Binding affinity towards human Opioid receptor kappa 1
Sequence of Kappa-type opioid receptor (P41145 whole entry): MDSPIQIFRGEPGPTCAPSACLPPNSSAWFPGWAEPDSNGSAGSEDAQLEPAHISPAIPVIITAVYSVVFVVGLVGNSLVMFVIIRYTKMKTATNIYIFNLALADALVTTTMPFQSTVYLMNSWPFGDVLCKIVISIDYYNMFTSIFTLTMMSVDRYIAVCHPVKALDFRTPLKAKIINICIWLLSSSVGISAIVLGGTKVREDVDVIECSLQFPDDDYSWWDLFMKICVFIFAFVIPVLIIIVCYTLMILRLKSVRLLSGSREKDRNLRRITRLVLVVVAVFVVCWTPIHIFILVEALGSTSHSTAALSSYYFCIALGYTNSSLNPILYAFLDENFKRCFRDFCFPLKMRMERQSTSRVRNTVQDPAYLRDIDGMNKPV

Question: What does the source list for `c1ccc(N2CCN(Cc3nc4ccccc4[nH]3)CC2)cc1`?
Answer: Ki [1]: 0.033 µM; EC50 (D(4) dopamine receptor [2]): 0.0306 µM; Efficacy [3]: 33%; Activity (Rattus norvegicus [4]): 75%; Effective dose (Rattus norvegicus [5]): 0.03 µM/kg

Question: What does the source list for `CN[C@@H]1Cc2cccc3[nH]c(=O)n(c23)C1` [SUMANIROLE]?
Answer: Efficacy (D(2) dopamine receptor [6]): 93%; EC50 (D(4) dopamine receptor [7]): Not Active; Efficacy [8]: 90%; Efficacy [9]: 103%; EC50 (D(4) dopamine receptor [10]): Not Active

Question: What does the source list for `c1ccc(N2CCN(Cc3nc4ccccc4[nH]3)CC2)nc1` [ABT-724]?
Answer: Ki [11]: > 10 µM and 2780 µM; EC50 (D(4) dopamine receptor [12]): 0.0143 µM; Ki (D(2) dopamine receptor [13]): 0.16 µM; Ki (D(2) dopamine receptor [14]): 15 µM; Ki (D(2) dopamine receptor [15]): 51 µM; Efficacy [3]: 61%; EC50 (D(2) dopamine receptor [16]): Not Active; EC50 (D(2) dopamine receptor [17]): Not Active; Activity (Rattus norvegicus [4]): 77%; Effective dose (Rattus norvegicus [5]): 0.03 µM/kg

Question: Which Ki [18] does the source give for `Fc1ccc2[nH]c(CN3CCN(c4ccccn4)CC3)cc2c1` here?
Answer: 0.2 µM

Question: What about the Ki [19] of the same compound?
Answer: 0.4 µM

Question: And the Ki (D(4) dopamine receptor [20])?
Answer: 0.0036 µM

Question: And the EC50 (D(4) dopamine receptor [12])?
Answer: 0.036 µM

Question: And the Ki (D(2) dopamine receptor [21])?
Answer: 0.12 µM

Question: And the Efficacy [22]?
Answer: 89%

Question: What about the EC50 (D(2) dopamine receptor [23]) of the same compound?
Answer: 0.055 µM

Question: And the EC50 (D(2) dopamine receptor [17])?
Answer: Not Active

Question: And the Ki (D(3) dopamine receptor)?
Answer: 0.56 µM

Question: And the Ki [24]?
Answer: 0.3 µM

Question: And the Activity (Rattus norvegicus [4])?
Answer: 83%

Question: What about the Effective dose (Rattus norvegicus [5]) of the same compound?
Answer: 1 µM/kg
